The subject of assay [1] is Enterococcus faecium. Briefly: Antifolate activity against Streptococcus faecium ATCC 8043 assessed as growth inhibition. Particulars: for IC50: read-out: I50. The format is functional, organism-based.
Assay [2] relates to Lacticaseibacillus casei. Briefly: Antifolate activity against Lactobacillus casei ATCC 7469 assessed as growth inhibition. The format is functional, organism-based.
Assay [3] addresses T1, Thymidylate synthase (Lactobacillus casei) (UniProt P00469).
T1 sequence (whole entry): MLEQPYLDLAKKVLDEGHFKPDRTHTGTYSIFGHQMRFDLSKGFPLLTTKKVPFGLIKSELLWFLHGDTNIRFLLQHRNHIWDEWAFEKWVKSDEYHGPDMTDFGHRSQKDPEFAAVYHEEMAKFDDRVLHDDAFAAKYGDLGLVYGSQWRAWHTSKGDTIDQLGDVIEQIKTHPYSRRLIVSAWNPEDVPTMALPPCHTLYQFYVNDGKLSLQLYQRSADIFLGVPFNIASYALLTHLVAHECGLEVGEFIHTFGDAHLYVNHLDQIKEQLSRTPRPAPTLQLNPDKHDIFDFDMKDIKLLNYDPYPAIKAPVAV
Briefly: Inhibition of Lactobacillus casei thymidylate synthase. The settings on record: Lacticaseibacillus casei.

For assay [4], the system named is Enterococcus faecium. Kind of assay: Antifolate activity against Streptococcus faecium ATCC 8043 assessed as growth inhibition at 1.6 ug/ml. The format is functional, organism-based. The essentials:
(§1)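 Bacterial growth was run in each organism's own assay medium by earlier-reported methods, with test agent at 1.6 μg/mL.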

Assay [5] has as its target Dihydrofolate reductase (Lactobacillus casei) (UniProt P00381). Briefly: Inhibition of Lactobacillus casei DHFR. The settings on record: Lacticaseibacillus casei.
Assay [6] relates to Lacticaseibacillus casei. Kind of assay: Antifolate activity against Lactobacillus casei ATCC 7469 assessed as growth inhibition at 1.6 ug/ml. The format is functional, organism-based. The method, boiled down: as §1
The target in assay [7] is Dihydrofolate reductase (Lactobacillus casei) (UniProt P00381). Kind of assay: Activity of Lactobacillus casei DHFR. The settings on record: Lacticaseibacillus casei. The essentials:
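The 7,8-dihydro form of the test folate analogue replaced the natural substrate in the previously described L. casei DHFR assay medium.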

In brackets after ≈: the same amount, converted by molar mass. Activity calls are given as the source filed them. The rule behind the calls is not given here.

Chain of Dihydrofolate reductase (Lactobacillus casei) (P00381 whole entry): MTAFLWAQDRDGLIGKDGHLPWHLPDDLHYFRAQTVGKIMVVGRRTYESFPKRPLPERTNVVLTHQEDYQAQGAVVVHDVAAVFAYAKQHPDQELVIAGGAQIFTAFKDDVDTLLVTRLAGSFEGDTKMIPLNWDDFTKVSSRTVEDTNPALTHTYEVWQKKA

For `Nc1nc(=O)c2nc(CSc3ccc(C(=O)N[C@@H](CCC(=O)O)C(=O)O)cc3)cnc2[nH]1`, the “growth inhibition (GI)” value in the assay with Enterococcus faecium [1] and with Lacticaseibacillus casei [2] was “Active” in each case.

In the case of `Nc1nc(=O)c2c([nH]1)NCC(CCSc1ccc(C(=O)N[C@@H](CCC(=O)O)C(=O)O)cc1)N2` (some centres not stated), the IC50 in the assay with Enterococcus faecium [1] is 1.2 ng/mL (≈ 2.52 nM). The I50 in the assay on Lacticaseibacillus casei [2] is listed as 8 ×10⁻⁷ g/ml.

Consider `Nc1nc(=O)c2nc(COc3ccc(C(=O)N[C@@H](CCC(=O)O)C(=O)O)cc3)cnc2[nH]1`, for which the “growth inhibition (GI)” value with Enterococcus faecium [1] and in the assay with Lacticaseibacillus casei [2] was “Active” each time.

For `Nc1nc(O)c2nc(CCSc3ccc(C(=O)N[C@@H](CCC(=O)O)C(=O)O)cc3)cnc2n1`, the inhibition result in assay [3] and in assay [5] was “inactive” each time. The “growth inhibition (GI)” value with Enterococcus faecium [4] and with Lacticaseibacillus casei [6] was “inactive” in each case. Further, the result in assay [7] was inactive.

On to `Nc1nc(=O)c2c([nH]1)NCC(CCSc1ccc(C(=O)N[C@@H](CCC(=O)O)C(=O)O)cc1)=N2`, for which the outcome in assay [7] was Active.

Turning to `COC(=O)c1ccc(SCCc2cnc3nc(N)[nH]c(=O)c3n2)cc1`, the “growth inhibition (GI)” value in the assay on Enterococcus faecium [1] and with Lacticaseibacillus casei [2] was “inactive” in each case.

With `Nc1nc2ncc(CCSc3ccc(C(=O)O)cc3)nc2c(=O)[nH]1`, the “growth inhibition (GI)” value with Enterococcus faecium [1] and with Lacticaseibacillus casei [2] was “inactive” in each case.

On to `Nc1nc(=O)c2c([nH]1)NCC(CCNc1ccc(C(=O)N[C@@H](CCC(=O)O)C(=O)O)cc1)N2` (some centres not stated), for which the IC50 with Enterococcus faecium [1] was determined as 0.7 ng/mL (≈ 1.52 nM).

Values taken from ChEMBL document CHEMBL3244244, “Folate analogues altered in the C9-N10 bridge region: 11-thiohomofolic acid” (J Med Chem, 1979).
